# Laboratory results: ChEMBL document CHEMBL4392869, “Possible Biosynthetic Products and Metabolites of Kainic Acid from the Red Alga Digenea simplex and Their Biological Activity” (J Nat Prod, 2019)
# Experiments:
# Assay type in all cases: organism-based
# Details in all cases: in vivo, icv_or_intrathecal
# [1] = Toxicity in ddY mouse assessed as death time at 1.1 nmol dosed via intracerebroventricular injection
# Method in brief: (§1)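 Male ddY mice (11−13 g, 3 weeks old), three per compound. Doses, quantified by LC-MS against a weighed standard, were given in 10 μL water, injected slowly over 5 s into the ventricle: 2 mm lateral to the skull midline, 3 mm rostral to the anterior ear-base line, 3 mm deep. Water served as vehicle control. Death time and behavioural symptoms were recorded.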
# [2] = Toxicity in ddY mouse assessed as induction of scratching at 1.1 nmol dosed via intracerebroventricular injection; method in brief: as §1
# [3] = Toxicity in ddY mouse assessed as induction of spasms at 1.1 nmol dosed via intracerebroventricular injection; method in brief: as §1
# [4] = Toxicity in ddY mouse assessed as induction of sudden jumping at 1.1 nmol dosed via intracerebroventricular injection; method in brief: as §1
# [5] = Toxicity in ddY mouse assessed as death time at 2.2 nmol dosed via intracerebroventricular injection; method in brief: as §1
# [6] = Toxicity in ddY mouse assessed as induction of adverse symptoms at 2.2 nmol dosed via intracerebroventricular injection; method in brief: as §1
# [7] = Toxicity in ddY mouse assessed as death time at 4.4 nmol dosed via intracerebroventricular injection; method in brief: as §1
# [8] = Toxicity in ddY mouse assessed as induction of adverse symptoms at 4.4 nmol dosed via intracerebroventricular injection; method in brief: as §1
# [9] = Toxicity in ddY mouse assessed as induction of scratching at 2.2 nmol dosed via intracerebroventricular injection; method in brief: as §1
# [10] = Toxicity in ddY mouse assessed as induction of spasms at 2.2 nmol dosed via intracerebroventricular injection; method in brief: as §1
# [11] = Toxicity in ddY mouse assessed as induction of sudden jumping at 2.2 nmol dosed via intracerebroventricular injection; method in brief: as §1
smiles,measurement,setting,value
C=C(C)[C@H]1CN[C@H](C(=O)O)[C@H]1CC(=O)O [KAINIC ACID],Time,[1],15 to 30 min
same,Activity,[2],Toxic
same,Activity,[3],Toxic
same,Activity,[4],Toxic
C=C(C)[C@]1(O)CN[C@H](C(=O)O)[C@H]1CC(=O)O,Activity,[5],Non-Toxic
same,Activity,[6],Non-Toxic
CC(C)=CCN[C@H](C(=O)O)[C@H](O)CC(=O)O (relative stereo),Activity,[7],Non-Toxic
same,Activity,[8],Non-Toxic
C=C(C)[C@@]1(O)CN[C@H](C(=O)O)[C@H]1CC(=O)O,Activity,[5],Non-Toxic
same,Activity,[9],Toxic
same,Activity,[10],Toxic
same,Activity,[11],Toxic
CC(C)=CCN[C@@H](CCC(=O)O)C(=O)O,Activity,[7],Non-Toxic
same,Activity,[8],Non-Toxic
